In ChEMBL document CHEMBL1124035, “1-Amino-substituted 4-methyl-5H-pyrido[4,3-b]indoles (gamma-carbolines) as tricyclic analogues of ellipticines: a new class of antineoplastic agents” (1988):
Active and inactive are the calls of the source. The calls are words filed in the database; no cut-off is given here.

Experiments:
Calf thymus DNA = assay: Apparent DNA affinity constant; type: nucleic-acid assay; conditions: Bos taurus
Outline: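 Apparent DNA affinity constant was measured by competition with ethidium bromide. Buffer was 20 mM Na2HPO4/NaH2PO4, 0.1 M NaCl, 1 mM EDTA, pH 7.4, with calf thymus DNA at 10 μg/mL. Values are given in 10^6 M⁻¹.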

L1210 = assay: Ability to reduce the cell count to 50% in L1210 culture cells; type: functional; conditions: Mus musculus, read-out: ID50 (the source's name)
Outline: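 L1210 cells in exponential growth in RPMI 1640 with 2 mM glutamine, penicillin/streptomycin and 10% FCS, 37 °C, 5% CO2. Drugs dissolved in distilled water were added to cells at 0.8 × 10^5 cells/mL for 48 h, then cells were counted. ID50 is the concentration halving cell proliferation versus controls, from regression of dose-response data; mean of two independent experiments.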

Mus musculus [1] = assay: Antitumor activity against P388 leukemia in intraperitoneally for 5 days; type: functional
Outline: (§1)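 CDF1 hybrid male or female mice, 10 per group, were inoculated ip with 10^6 viable P388 cells on day 0. Drugs in distilled water were given ip (0.1 mL/10 g body weight) daily D1-5. Vehicle, 5-fluorouracil and BD 84 were given the same way. T/C = median survival day of treated / controls × 100; T/C > 128% was significant; cures counted at D60.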

Mus musculus [2] = assay: Antitumor activity against P388 leukemia in mice at a dose of 40 mg/kg administered intraperitoneally for 5 days; type: functional; conditions: route intraperitoneal
Outline: (§2)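 CDF1 hybrid male or female mice, 10 per group, were inoculated ip on day 0 with 10^6 viable P388 leukemia cells. Drug in distilled water was given ip (0.1 mL/10 g body weight) daily on days 1-5, with vehicle, 5-fluorouracil and BD 84 controls given the same way. T/C = median survival of treated/controls × 100; T/C > 128% counted as significant.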

Mus musculus [3] = assay: Antitumor activity against P388 leukemia in mice at a dose of 80 mg/kg administered intraperitoneally for 5 days; type: functional, organism-based; parameters: dose 80 mg/kg; outline: as §2
Mus musculus [4] = assay: Antitumor activity against P388 leukemia in mice at a dose of 20 mg/kg administered intraperitoneally for 5 days; type: functional; conditions: route intraperitoneal; outline: as §1
Mus musculus [5] = assay: Antitumor activity against P388 leukemia in mice at a dose of 10 mg/kg administered intraperitoneally for 5 days; type: functional; outline: as §1
Mus musculus [6] = assay: Antitumor activity against P388 leukemia in mice at a dose of 5 mg/kg administered intraperitoneally for 5 days; type: functional; outline: as §2
Mus musculus [7] = assay: Antitumor activity against P388 leukemia in mice at a dose of 50 mg/kg administered intraperitoneally for 5 days; […]; type: functional; conditions: route intraperitoneal; outline: as §2
Mus musculus [8] = assay: (§3) Antitumor activity against P388 leukemia in mice at a dose of 50 mg/kg administered intraperitoneally for 5 days; type: functional; conditions: route intraperitoneal; outline: as §2
Mus musculus [9] = assay: Antitumor activity against P388 leukemia in mice at a dose of 12 mg/kg administered intraperitoneally for 5 days; type: functional; conditions: route intraperitoneal; outline: as §1
Mus musculus [10] = assay: Antitumor activity against P388 leukemia in mice at a dose of 6 mg/kg administered intraperitoneally for 5 days; type: functional; conditions: route intraperitoneal; outline: as §2
Mus musculus [11] = assay: Antitumor activity against P388 leukemia in mice at a dose of 100 mg/kg administered intraperitoneally for 5 days; type: functional, organism-based; parameters: dose 100 mg/kg; outline: as §1
Mus musculus [12] = assay: Antitumor activity against P388 leukemia in mice at a dose of 24 mg/kg administered intraperitoneally for 5 days; type: functional; conditions: route intraperitoneal; outline: as §2
Mus musculus [13] = assay: as §3; type: functional, organism-based; parameters: dose 50 mg/kg; outline: as §2
Mus musculus [14] = assay: Antitumor activity against P388 leukemia in mice at a dose of 40 mg/kg administered intraperitoneally; type: functional, organism-based; parameters: dose 40 mg/kg

Row | SMILES | K aff (Calf thymus DNA) | IC50 (L1210) | T/C (Mus musculus [4]) | T/C (Mus musculus [5]; route intraperitoneal) | further results
1 | CCN(CC)CCCCNc1ncc(C)c2c1c1cc(OC)ccc1n2C | 460000 M⁻¹ | 1300 nM | – | – | –
2 | Cc1cnc(NCC(C)CN(C)C)c2c3cc(O)ccc3n(C)c12 (stereo unspecified) | 140000 M⁻¹ | 10 nM | – | – | –
3 | CCN(CC)CCCNc1[nH]cc(C)c2nc3ccc(OC)cc3c1-2 | 220000 M⁻¹ | 300 nM | 149% | – | T/C (Mus musculus [1]): 147%; T/C (Mus musculus [2]): 176%; T/C (Mus musculus [3]): Toxic
4 | CCN(CC)CCCNc1ncc(C)c2c1c1cc(OC)ccc1n2C | 250000 M⁻¹ | 100 nM | 125% | 115% | T/C (Mus musculus [2]): 115%; T/C (Mus musculus [6]; route intraperitoneal): 107%; T/C (Mus musculus [3]): Toxic
5 | CCN(CC)CCCNc1[nH]cc(C)c2nc3ccccc3c1-2.O=C(O)/C=C\C(=O)O.O=C(O)/C=C\C(=O)O | 150000 M⁻¹ | 220 nM | – | 130% | T/C (Mus musculus [7]): 175%
6 | CCN(CC)CCCNc1ncc(C)c2c1c1ccccc1n2C | 160000 M⁻¹ | 720 nM | – | – | T/C (Mus musculus [8]): 131%; T/C (Mus musculus [9]): 110%; T/C (Mus musculus [10]): 105%; T/C (Mus musculus [11]): Toxic; T/C (Mus musculus [12]): 118%
7 | Cc1cnc(NCCCN(C)C)c2c3ccccc3n(C)c12 | 150000 M⁻¹ | 350 nM | – | – | T/C (Mus musculus [13]): Toxic; T/C (Mus musculus [9]): 114%; T/C (Mus musculus [10]): 107%; T/C (Mus musculus [12]): 131%
8 | CCN(CC)CC(O)CNc1ncc(C)c2c1c1cc(O)ccc1n2C (stereo unspecified) | 230000 M⁻¹ | 60 nM | – | – | T/C (Mus musculus [5]): Toxic; T/C (Mus musculus [6]): inactive
9 | CCNCCCNc1[nH]cc(C)c2nc3ccc(OC)cc3c1-2 | 220000 M⁻¹ | 1200 nM | 107% | 119% | T/C (Mus musculus [6]; route intraperitoneal): 119%; T/C (Mus musculus [14]): Toxic
10 | COc1ccc2c(c1)c1c(NCC(C)CN(C)C)ncc(C)c1n2C (stereo unspecified) | 150000 M⁻¹ | 1000 nM | – | – | –
